ChEMBL document CHEMBL1138262, “Discovery of small molecule CXCR4 antagonists” (J Med Chem, 2007)
Where a SMILES comes first, the peptide text is derived from it. Bridges are numbered along the chain shown (N, C = ends). [ ]: non-standard residue; d: D form. 2Nal = N[C@@H](Cc1ccc2ccccc2c1)C(=O)O; Cit = NC(=O)NCCC[C@H](N)C(=O)O

Assays:
[1] = target: T1, C-X-C chemokine receptor type 4 (Homo sapiens, UniProt P61073); experiment: Displacement of biotinylated TN14003 from CXCR4 in MDA-MB-231 cells; assay type: cell-based
T1 sequence (P61073 whole entry): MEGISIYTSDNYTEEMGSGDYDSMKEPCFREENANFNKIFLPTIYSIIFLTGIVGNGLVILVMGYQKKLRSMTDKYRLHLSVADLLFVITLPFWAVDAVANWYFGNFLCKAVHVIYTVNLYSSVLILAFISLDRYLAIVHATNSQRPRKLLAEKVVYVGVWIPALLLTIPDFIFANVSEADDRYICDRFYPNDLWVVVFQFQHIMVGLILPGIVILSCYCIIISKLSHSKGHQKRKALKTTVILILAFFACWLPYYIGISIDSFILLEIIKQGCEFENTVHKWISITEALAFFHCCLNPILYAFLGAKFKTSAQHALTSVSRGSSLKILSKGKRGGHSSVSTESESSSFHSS
How it was run: (§1)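 MDA-MB-231 cells (2 × 10^4) seeded 2 days before. Exposed to compound at 1, 10, 100 or 1000 nM for 10 min at room temperature, then fixed in ice-cold 4% paraformaldehyde. After rehydration in PBS and avidin/biotin blocking, incubated 45 min at room temperature with 0.05 µg/mL biotinylated TN14003, then streptavidin-rhodamine 30 min. Residual binding assessed by fluorescence microscopy.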

[2] = Selectivity index, ratio of IC50 for CXCR4 to CC50 for MDA-MB-231 cells; assay type: functional, Homo sapiens
MDA-MB-231 [3] = experiment: Cytotoxicity against MDA-MB-231 cells; assay type: functional; settings: Homo sapiens
[4] = target: T1, C-X-C chemokine receptor type 4; experiment: Inhibition of CXCR4 in MDA-MB-231 cells; assay type: cell-based; how it was run: as §1
[5] = target: T1, C-X-C chemokine receptor type 4; experiment: Antagonist activity at CXCR4 in human U87 cells assessed as inhibition of SDF1-induced modulation of cAMP production by TR-FRET assay; assay type: functional, cell-based; settings: U-87MG ATCC
How it was run: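 U87 glioma cells overexpressing CD4 and CXCR4 (U87CD4CXCR4), seeded 2500 cells/well in 2% FBS 48 h before test. Cells pretreated with compound at various concentrations for 15 min at room temperature, then challenged with 150 ng/mL SDF-1. SDF-1-driven cAMP reduction measured by TR-FRET LANCE cAMP kit as Gi function readout.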

MDA-MB-231 [6] = experiment: Inhibition of SDF1-mediated invasion of human MDA-MB-231 cells; assay type: functional, cell-based
How it was run: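 Matrigel invasion chamber; MDA-MB-231 cells mixed with compound before seeding in top chamber, 200 ng/mL SDF-1α in bottom chamber as chemoattractant. Incubated 22 h in humidified incubator. Non-invading cells swabbed off the top. Invaded cells on the underside fixed in methanol, stained with H&E and counted to give invasion rate.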

SMILES | EC [1] | also measured
c1ccc(CNc2ccccc2)cc1 | > 1000 nM | 
Cc1c(C)c(CN)c(C)c(C)c1CN | > 1000 nM | 
c1ccc(NCc2c3ccccc3c(CNc3ccccc3)c3ccccc23)cc1 | 100 nM | 
COc1cccc(NC(=O)c2ccc(C(=O)Nc3cccc(OC)c3)cc2)c1 | 1000 nM | 
CCc1ccc(NCc2ccc(CNc3ccc(CC)cc3)cc2)cc1 | 20 nM | 
COc1ccccc1NCc1ccc(CNc2ccccc2OC)cc1 | 10 nM | 
N=C(N)Nc1ccc(NC(=N)N)cc1 | > 1000 nM | 
c1ccc(NCc2ccccc2CNc2ccccc2)cc1 | 100 nM | 
O=[N+]([O-])c1ccc(NCc2ccc(CNc3ccc([N+](=O)[O-])cc3)cc2)cc1 | 1000 nM | 
Cc1c(C)c(CNc2ccccc2)c(C)c(C)c1CNc1ccccc1 | 10 nM | 
c1ccc(NCc2ccc(CNc3ccccc3)cc2)cc1 | 10 nM | 
C(=N\NC1=NCCN1)/c1ccc(/C=N/NC2=NCCN2)cc1 | > 1000 nM | 
COc1ccc(NCc2ccc(CNc3ccc(OC)cc3)cc2)cc1 | 25 nM | 
c1ccc(NCCNCc2ccc(CNCCNc3ccccc3)cc2)cc1 | > 1000 nM | 
Cc1cc(CN)c(C)cc1CN | > 1000 nM | 
c1ccc(NCc2ccc(CNc3ccccc3)c3ccccc23)cc1 | 100 nM | 
c1ccc(CNCc2ccc(CNCc3ccccc3)cc2)cc1 | 80 nM | 
CC(Nc1ccccc1)c1ccc(C(C)Nc2ccccc2)cc1 (stereo not given) | 50 nM | 
COc1cccc(NCc2ccc(CNc3cccc(OC)c3)cc2)c1 | 1 nM | 
CN(Cc1ccc(CN(C)c2ccccc2)cc1)c1ccccc1 | 100 nM | 
CN(C)CCNCc1ccc(CNCCN(C)C)cc1 | > 1000 nM | 
Fc1cccc(NCc2ccc(CNc3cccc(F)c3)cc2)c1 | 100 nM | 
C[N+](C)(C)Cc1ccc(C[N+](C)(C)C)cc1 | > 1000 nM | 

SMILES | EC [1] | also measured
Fc1ccc(NCc2ccc(CNc3ccc(F)cc3)cc2)cc1 | 1000 nM | 
N=C(N)NCc1ccc(CNC(=N)N)cc1 | > 1000 nM | 
c1ccc(NCc2cccc(CNc3ccccc3)c2)cc1 | 10 nM | 
N#Cc1ccc(NCc2ccc(CNc3ccc(C#N)cc3)cc2)cc1 | 1000 nM | 
Fc1ccccc1NCc1ccc(CNc2ccccc2F)cc1 | 1 nM | 
N=C(N)NCCC[C@H](NC(=O)[C@@H]1CSSC[C@H](NC(=O)[C@H](Cc2ccc3ccccc3c2)NC(=O)[C@H](CCCNC(=N)N)NC(=O)[C@@H](N)CCCNC(=N)N)C(=O)N[C@@H](Cc2ccc(O)cc2)C(=O)N[C@@H](CCCNC(N)=O)C(=O)N[C@@H](CCCCN)C(=O)N[C@H](CCCCN)C(=O)N2CCC[C@H]2C(=O)N[C@@H](Cc2ccc(O)cc2)C(=O)N[C@@H](CCCNC(=N)N)C(=O)N[C@@H](CCCNC(N)=O)C(=O)N1)C(N)=O (H-RR[2Nal]CY[Cit]K[dK]PYR[Cit]CR-NH2; disulfide 4-13) |  | Ratio [2]: 680000; CC50 (MDA-MB-231 [3]): 410000 nM; IC50 [4]: 0.6 nM
N=C(N)c1ccc(C(=N)N)cc1 | > 1000 nM | 
O=[N+]([O-])c1cccc(NCc2ccc(CNc3cccc([N+](=O)[O-])c3)cc2)c1 | 1 nM | 
c1cc(CNC2=NCCN2)ccc1CNC1=NCCN1 | > 1000 nM | 
c1ccc(NCc2ccc(CNc3ccccn3)cc2)nc1 |  | Activity [5]: Dose-dependent effect; EC50 [1]: 1 nM; EC50 ([1]; read-out: EC50): 0.3 nM; EC50 (MDA-MB-231 [6]): 5.2 nM
c1ccc(NCc2cc(CNc3ccccc3)cc(CNc3ccccc3)c2)cc1 | > 1000 nM | 
FC(F)(F)c1cccc(NCc2ccc(CNc3cccc(C(F)(F)F)c3)cc2)c1 | 1000 nM | 
N=C(N)c1ccc(CN)cc1 | > 1000 nM | 
c1ccc(-c2nc(-c3ccc(-c4nc(-c5ccccc5)c(-c5ccccc5)[nH]4)cc3)[nH]c2-c2ccccc2)cc1 | > 1000 nM | 
NC(=O)c1ccc(C(N)=O)cc1 | > 1000 nM | 
N=C(N)N/N=C/c1ccc(/C=N/NC(=N)N)cc1 | 100 nM | 
c1ccc(NC[C@H]2CC[C@H](CNc3ccccc3)CC2)cc1 | > 1000 nM | 
Oc1cc(CN2CCOCC2)c(O)cc1CN1CCOCC1 | > 1000 nM | 
Cc1ccc(NCc2ccc(CNc3ccc(C)cc3)cc2)cc1 | 10 nM | 
Cc1cc(CNc2ccccc2)c(C)cc1CNc1ccccc1 | 200 nM | 
NCc1ccc(CN)cc1 | > 1000 nM | 
CN(C)Cc1ccc(CN(C)C)cc1 | > 1000 nM | 
